Experimental data collected from several papers.
Compare with care: the assays were run in different laboratories.

`CC(C)(C)[C@H](NC(=O)[C@H](CCONC(=N)N)NC(=O)Cc1ccc(CNC(=N)N)cc1)C(=O)N[C@@H](CCONC(=N)N)C(=O)NCc1ccc(C(=N)N)cc1` gave an AUC(0-t) of 9350 ng·h/mL (male Sprague-Dawley rat, plasma; intraperitoneal, 2.5 mg/kg).
`CCCCCn1nc(C(=O)Nc2cccc3ccccc23)c2ccccc21` has an AUC(0-inf) of 314 ng·h/mL (male Long-Evans rat, plasma; intraperitoneal, 3 mg/kg).
`[2H]C([2H])([2H])n1cc2cc(Nc3nc(=O)n(Cc4ncn(C)n4)c(=O)n3Cc3cc(F)c(F)cc3F)c(Cl)cc2n1` has an AUC(0-t) of 334000 ng·h/mL (male Sprague-Dawley rat, plasma; oral, 25 mg/kg).
For `O=C([O-])C(=O)[O-].[NH-][C@@H]1CCCC[C@H]1[NH-].[Pt+4]` (relative stereo), the AUC(0-inf) was 170 ng·h/mL (rat, plasma; oral, 10 mg/kg).
With `Cn1cnc(Cn2c(=O)[nH]/c(=N\c3cc4cn(C)nc4cc3Cl)n(Cc3cc(F)c(F)cc3F)c2=O)n1` the AUC(0-t) was 81000 ng·h/mL (male Sprague-Dawley rat, plasma; intravenous, 5 mg/kg).
The AUC(0-t) of `CN(C)C(=O)Oc1cc(OC(=O)N(C)C)cc(-c2cc3ccc(O)cc3o2)c1` is reported as 17.7 ng·h/mL (male rat, plasma; oral, 5 mg/kg).
The AUC(0-t) of `CCC[C@@](N)(CO)CCc1ccc(OCCCCCC(C)C)cc1` is reported as 6.18 µM·h (rat, plasma; oral, 30 mg/kg).
With `Cl.Cl.O=C(CCN1CCCCC1)c1ccc(-c2ccc(C(=O)CCN3CCCCC3)cc2)cc1` the AUC(0-t) was 251 ng·h/mL (Sprague-Dawley rat, plasma; intravenous, 5 mg/kg).
`[2H]C([2H])(c1cc(F)c(F)cc1F)n1c(=O)n(Cc2ncn(C)n2)c(=O)[nH]/c1=N\c1cc2cn(C)nc2cc1Cl` has an AUC(0-t) of 78000 ng·h/mL (male Sprague-Dawley rat, plasma; intravenous, 5 mg/kg).
With `COC(=O)C(NC(=O)c1cn(CCCCCF)c2ccccc12)C(C)(C)C` (stereo not shown) the AUC(0-t) was 17 ng·h/mL (male Sprague-Dawley rat, plasma; subcutaneous, 100 µg/kg).
`N=c1c2c(-c3ccccc3)c(-c3ccccc3)n(Cc3ccccc3)c2ncn1[C@H]1CC[C@H](O)CC1` gave an AUC(0-inf) of 1500 ng·h/mL (male Sprague-Dawley rat, plasma; oral, 2 mg/kg, single dose).
The AUC(0-inf) of `CCCCCCCC(=O)N[C@@H](CCCCN)C(=O)N[C@@H](CCCCN)C(=O)N[C@@H](C)C(=O)N[C@@H](CC(C)C)C(=O)N[C@@H](CCCCN)C(=O)N[C@@H](CC(C)C)C(=O)N[C@@H](C)C(=O)N[C@@H](CCCCN)C(=O)N[C@@H](CCCCN)C(=O)N1CCC[C@H]1C(=O)N[C@@H](CC(C)C)C(=O)N[C@@H](CCCCN)C(=O)N[C@@H](CC(C)C)C(=O)N[C@@H](CC(C)C)C(=O)N[C@@H](CCCCN)C(N)=O` is reported as 273 ng·h/mL (male Sprague-Dawley rat, blood; intravenous, 3 mg/kg, infusion).
`CCCCCn1cc(C(=O)Nc2cccc3ccccc23)c2ccccc21` gave an AUC(0-inf) of 5960 ng·h/mL (male Long-Evans rat, plasma; intraperitoneal, 3 mg/kg).
